Measured values gathered from unrelated publications.
Protocols differ between the studies behind these lines.
Target: MAP kinase-interacting serine/threonine-protein kinase 1 (MKNK1, Homo sapiens, UniProt Q9BUB5)

SMILES	effect on	technique	concentration	remaining binding
CC(=O)C1=C(C)N(c2cccc(C(F)(F)F)c2)C(=O)N[C@@H]1c1ccc(C#N)nc1	cell-free assay	competition with immobilised ligand	1 µM	100%
Cc1cnc(Nc2ccc(C(=O)N3CCC(N4CCCC4)CC3)cc2)nc1-c1cc2ccccc2s1	binding	competition with immobilised ligand	1 µM	48%
O=C(NCCCC1CCCCC1)c1ccc(CNC(=O)c2cnn(-c3ccccc3)c2C(F)(F)F)cc1	cell-free assay	competition with immobilised ligand	0.1 µM	98%
Nc1ncc2c(n1)-c1c([nH]c3ccc(C#CC4CC4)cc13)CCCC2	binding	competition with immobilised ligand	1 µM	86%
NS(=O)(=O)c1cc(NC(=O)Cc2ccccc2)ccc1Oc1cccc(Cl)c1	cell-free assay	competition with immobilised ligand	1 µM	79%
O=C(NCC1CCOCC1)c1n[nH]cc1NC(=O)c1c(F)cccc1F	binding	competition with immobilised ligand	1 µM	88%
N[C@H]1CCN(c2nccc(-c3cnn4ncccc34)n2)C1	binding	–	1 µM	90%
CNC(=O)[C@@H]1CC[C@@H](n2c(-c3ccc4cnccc4c3)nc3ccc(C(=O)NCc4cccc(C(N)=O)c4)cc32)C1	binding	competition with immobilised ligand	1 µM	100%
CN(C)c1nccc(-c2cnn3ncccc23)n1	binding	–	1 µM	100%
O=C(c1ccc(Nc2ncc(Cl)c(-c3cc4ccccc4s3)n2)cc1)N1CCC(N2CCCC2)CC1	binding	competition with immobilised ligand	1 µM	24%
C[C@H]1CCN(c2nccc(-c3cnn4ncccc34)n2)C1	binding	–	1 µM	59%
CS(=O)(=O)N1CCCC(NC(=O)[C@H](CCC2CCCCC2)NC(=O)c2ccc(CNC(=O)c3cnc4ccccn34)cc2)C1 (stereo partly shown)	cell-free assay	competition with immobilised ligand	0.1 µM	100%
F[C@@H]1CCN(c2nccc(-c3cnn4ncccc34)n2)C1	binding	–	1 µM	100%
N#Cc1ccccc1CSc1nnc2c(n1)[nH]c1ccccc12	binding	competition with immobilised ligand	10 µM	98%
c1cnn2ncc(-c3ccnc(N4CCC45COC5)n3)c2c1	binding	–	1 µM	53%
CS(=O)(=O)c1cc(C2(NC(=O)c3cncc4c3cnn4-c3ccc(F)cc3)CC2)ccn1	cell-free assay	competition with immobilised ligand	1 µM	47%
